Laboratory results as given in ChEMBL document CHEMBL1140346 (J Med Chem, 2005).

Tests used:
[1] = target: Dipeptidyl peptidase 4 (Rattus norvegicus) (UniProt P14740); assay: Ex vivo percent inhibition of Dipeptidyl peptidase IV in rat plasma after 30 min at 4 umol/kg peroral dose; format: functional, cell-free
[2] = Oral bioavailability in rat; format: ADME, organism-based; conditions: in vivo
Outline: (§1)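 Fasted adult male Sprague-Dawley rats (250–300 g), jugular-cannulated, given 10 mg/kg in water as iv bolus or oral gavage (n = 2 per route); serial heparinized blood to 12 h, plasma acetonitrile-precipitated and quantified by LC/MS. AUC by trapezoidal (oral) or log-linear (iv) integration; F = mean oral AUC / mean iv AUC.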

[3] = target: Dipeptidyl peptidase 4 (Homo sapiens, UniProt P27487); assay: In vitro inhibition constant against human Dipeptidyl peptidase IV
Sequence of Dipeptidyl peptidase 4 (P27487 whole entry): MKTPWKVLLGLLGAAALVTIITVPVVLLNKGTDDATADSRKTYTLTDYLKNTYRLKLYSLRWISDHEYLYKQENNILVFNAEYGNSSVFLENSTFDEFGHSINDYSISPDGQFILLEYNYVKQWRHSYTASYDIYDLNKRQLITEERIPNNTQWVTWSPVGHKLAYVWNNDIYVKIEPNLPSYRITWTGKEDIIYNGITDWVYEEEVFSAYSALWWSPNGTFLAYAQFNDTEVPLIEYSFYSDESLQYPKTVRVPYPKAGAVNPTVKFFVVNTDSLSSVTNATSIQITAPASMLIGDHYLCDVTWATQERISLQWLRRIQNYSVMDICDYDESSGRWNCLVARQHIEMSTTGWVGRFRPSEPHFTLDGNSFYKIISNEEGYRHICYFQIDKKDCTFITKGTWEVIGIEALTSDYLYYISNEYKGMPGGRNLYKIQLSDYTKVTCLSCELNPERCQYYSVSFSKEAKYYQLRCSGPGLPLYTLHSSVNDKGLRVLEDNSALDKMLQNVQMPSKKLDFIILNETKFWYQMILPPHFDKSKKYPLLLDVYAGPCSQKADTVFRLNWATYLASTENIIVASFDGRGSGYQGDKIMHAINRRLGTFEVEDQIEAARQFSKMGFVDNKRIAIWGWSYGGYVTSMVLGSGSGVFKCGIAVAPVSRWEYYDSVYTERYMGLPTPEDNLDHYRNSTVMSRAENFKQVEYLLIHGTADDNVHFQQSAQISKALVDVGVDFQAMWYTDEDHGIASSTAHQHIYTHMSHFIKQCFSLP
Outline: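 Recombinant human DPP-IV expressed in CHO-DG44 cells, purified by anion exchange, gel filtration and MonoQ. […] IC50 from Hill fit (Morrison where needed), converted to Ki assuming competitive inhibition; mean ± SEM, ≥ triplicate.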

[4] = target: Dipeptidyl peptidase 4 (Rattus norvegicus) (UniProt P14740); assay: Ex vivo percent inhibition of Dipeptidyl peptidase IV in rat plasma after 4 hr at 4 umol/kg peroral dose; format: functional, cell-free
[5] = target: Dipeptidyl peptidase 4 (Rattus norvegicus) (UniProt P14740); assay: Effective dose for inhibition of Dipeptidyl peptidase IV in prediabetic rat model after 6 hr; format: functional
Outline: (§2)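 Fasted normal male Sprague-Dawley rats given oral doses; plasma (EDTA) taken 0.5, 2, 4 or 6 h postdose and DPP-IV activity read with fluorogenic Ala-Pro-AFC (0.1 mM, 50 mM Hepes/140 mM NaCl, ex 360/em 530 nm, initial 20 min rate). ED50 = 50% inhibitory dose from percent inhibition vs dose plot at each time point.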

[6] = target: Dipeptidyl peptidase 4 (Rattus norvegicus) (UniProt P14740); assay: Effective dose for inhibition of Dipeptidyl peptidase IV in prediabetic rat model after 0.5 hr; format: functional; conditions: in the assay text read “fasted normal Sprague-Dawley rat model” for “prediabetic rat model”; outline: as §2
[7] = target: Dipeptidyl peptidase 4 (Rattus norvegicus) (UniProt P14740); assay: Effective dose for inhibition of Dipeptidyl peptidase IV in prediabetic rat model after 2 hr; format: functional; conditions: in the assay text read “fasted normal Sprague-Dawley rat” for “prediabetic rat model”; outline: as §2
[8] = target: Dipeptidyl peptidase 4 (Rattus norvegicus) (UniProt P14740); assay: Effective dose for inhibition of Dipeptidyl peptidase IV in prediabetic rat model after 4 hr; format: functional; conditions: in the assay text read “fasted normal Sprague-Dawley rat” for “prediabetic rat model”; outline: as §2
[9] = target: Dipeptidyl peptidase 4 (Rattus norvegicus) (UniProt P14740); assay: Ex vivo Dipeptidyl peptidase IV inhibition in rat plasma after 4 hr 4 umol/kg peroral dose; format: functional, cell-free
[10] = Half life in rat; format: ADME; conditions: in vivo; outline: as §1
[11] = target: Cytochrome P450 3A4 (Homo sapiens, UniProt P08684); assay: Inhibitory concentration against Cytochrome 450 3A4; format: ADME
Sequence of Cytochrome P450 3A4 (P08684 whole entry): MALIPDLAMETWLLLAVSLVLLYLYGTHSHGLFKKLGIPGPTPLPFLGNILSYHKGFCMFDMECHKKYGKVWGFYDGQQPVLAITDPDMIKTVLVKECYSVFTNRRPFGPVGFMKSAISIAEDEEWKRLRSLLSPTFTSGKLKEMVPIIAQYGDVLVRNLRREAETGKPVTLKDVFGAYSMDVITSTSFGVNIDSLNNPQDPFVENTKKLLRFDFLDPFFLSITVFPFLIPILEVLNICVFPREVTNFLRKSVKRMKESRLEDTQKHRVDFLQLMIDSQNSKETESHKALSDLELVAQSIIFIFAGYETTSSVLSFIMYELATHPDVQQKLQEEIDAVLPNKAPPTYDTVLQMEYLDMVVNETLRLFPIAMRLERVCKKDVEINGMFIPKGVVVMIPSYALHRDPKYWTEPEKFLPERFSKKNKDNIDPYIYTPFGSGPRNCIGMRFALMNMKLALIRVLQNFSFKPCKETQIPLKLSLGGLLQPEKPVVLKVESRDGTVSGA

Sequence of Dipeptidyl peptidase 4 (Rattus norvegicus) (P14740 whole entry, looked up): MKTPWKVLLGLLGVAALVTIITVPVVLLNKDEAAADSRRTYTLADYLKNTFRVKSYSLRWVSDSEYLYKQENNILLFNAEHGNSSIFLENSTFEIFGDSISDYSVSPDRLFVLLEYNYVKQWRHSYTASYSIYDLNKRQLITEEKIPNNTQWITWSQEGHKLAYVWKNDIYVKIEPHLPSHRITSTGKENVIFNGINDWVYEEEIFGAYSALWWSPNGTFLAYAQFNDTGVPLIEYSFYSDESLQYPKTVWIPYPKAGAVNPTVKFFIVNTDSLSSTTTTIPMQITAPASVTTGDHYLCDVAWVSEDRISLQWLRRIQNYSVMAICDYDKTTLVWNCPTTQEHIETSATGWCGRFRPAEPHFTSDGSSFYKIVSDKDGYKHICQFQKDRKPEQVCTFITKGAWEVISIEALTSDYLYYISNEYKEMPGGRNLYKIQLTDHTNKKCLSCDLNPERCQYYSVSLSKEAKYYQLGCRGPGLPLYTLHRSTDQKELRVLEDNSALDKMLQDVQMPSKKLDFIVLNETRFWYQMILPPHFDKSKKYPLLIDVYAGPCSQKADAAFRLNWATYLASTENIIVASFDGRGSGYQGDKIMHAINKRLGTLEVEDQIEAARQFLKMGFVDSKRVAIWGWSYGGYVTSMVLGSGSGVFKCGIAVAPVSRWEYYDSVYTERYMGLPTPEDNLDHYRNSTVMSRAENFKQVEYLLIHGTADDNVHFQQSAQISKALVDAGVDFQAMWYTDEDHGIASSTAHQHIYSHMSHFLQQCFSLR

## C=CC1([C@H](N)C(=O)N2[C@H](C#N)C[C@@H]3C[C@@H]32)CCCC1
[1]
  inhibition: 71%
[2]
  bioavailability: 5.3%
[3]
  Ki: 0.0039 µM
[4]
  inhibition: 64%

## C=CC1([C@H](N)C(=O)N2[C@H](C#N)C[C@@H]3C[C@@H]32)CCCCCC1
[1]
  inhibition: 77%
[4]
  inhibition: 66%

## C=CC(C)(C)[C@H](N)C(=O)N1[C@H](C#N)C[C@@H]2C[C@@H]21
[1]
  inhibition: 13%
[4]
  inhibition: 10%

## C=CC(CC)(CC)[C@H](N)C(=O)N1[C@H](C#N)C[C@@H]2C[C@@H]21
[1]
  inhibition: 39%
[4]
  inhibition: 20%

## N#C[C@@H]1C[C@@H]2C[C@@H]2N1C(=O)[C@@H](N)C1(CO)CCCC1
[1]
  inhibition: 69%
[5]; in the assay text read “fasted normal Sprague-Dawley rat” for “prediabetic rat model”
  ED50: 11 µmol/kg
[2]
  bioavailability: 59%
[6]
  ED50: 0.4 µmol/kg
[7]
  ED50: 3.2 µmol/kg
[8]
  ED50: 5 µmol/kg
[4]
  inhibition: 56%

## N#C[C@@H]1C[C@@H]2C[C@@H]2N1C(=O)[C@@H](N)C12CC3CC(CC(O)(C3)C1)C2 [SAXAGLIPTIN ANHYDROUS]
[1]
  inhibition: 87%
[5]; in the assay text read “fasted normal Sprague-Dawley rat model” for “prediabetic rat model”
  ED50: 0.5 µmol/kg
[2]
  bioavailability: 75%
[9]
  inhibition: 87%
[6]
  ED50: 0.12 µmol/kg
[7]
  ED50: 0.2 µmol/kg
[10]
  half-life: 2.1 h
[8]
  ED50: 0.3 µmol/kg

## C=CC1([C@H](N)C(=O)N2[C@H](C#N)C[C@@H]3C[C@@H]32)CCC1
[1]
  inhibition: 42%
[4]
  inhibition: 32%

## N#C[C@@H]1C[C@@H]2C[C@@H]2N1C(=O)[C@@H](N)C12CC3CC(CC(C3)C1)C2
[1]
  inhibition: 84%
[2]
  bioavailability: 2%
[9]
  inhibition: 83%
[11]
  IC50: 20 µM

## C=CC1([C@H](N)C(=O)N2[C@H](C#N)C[C@@H]3C[C@@H]32)CCCCC1
[1]
  inhibition: 76%
[4]
  inhibition: 60%

## CCC1([C@H](N)C(=O)N2[C@H](C#N)C[C@@H]3C[C@@H]32)CCCC1
[1]
  inhibition: 40%
[4]
  inhibition: 44%

## N#C[C@@H]1C[C@@H]2C[C@@H]2N1C(=O)[C@@H](N)C12CC3CC(CC(F)(C3)C1)C2
[1]
  inhibition: 80%
[9]
  inhibition: 61%

## N#C[C@@H]1C[C@@H]2C[C@@H]2N1C(=O)[C@@H](N)C12CC3CC(O)(CC(O)(C3)C1)C2
[1]
  inhibition: 62%
[9]
  inhibition: 57%

## N#C[C@@H]1C[C@@H]2C[C@@H]2N1C(=O)[C@@H](N)C1(CO)CCC1
[1]
  inhibition: 36%
[4]
  inhibition: 17%

## N#C[C@@H]1C[C@@H]2C[C@@H]2N1C(=O)[C@@H](N)C1(CO)CCCCC1
[1]
  inhibition: 17%
[4]
  inhibition: 8%

## CCC(C)(C)[C@H](N)C(=O)N1[C@H](C#N)C[C@@H]2C[C@@H]21
[1]
  inhibition: 0%
[4]
  inhibition: 0%
